Results published in ChEMBL document CHEMBL4020844, “Regio- and Stereospecific Synthesis of Oridonin D-Ring Aziridinated Analogues for the Treatment of Triple-Negative Breast Cancer via Mediated Irreversible Covalent Warheads” (J Med Chem, 2018).
pIC50: −log10 of the molar value. Calls of active or inactive are those of the source. The rule behind the calls is not given here.

What was measured:
[1] = system: MDA-MB-231; assay: Induction of apoptosis in human MDA-MB-231 cells assessed as upregulation of cleaved PARP after 48 hrs by Western blot analysis; type: functional, cell-based
Procedure, shortened: (§1)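 MDA-MB-231 cells were exposed to DMSO or compound at several concentrations for 48 h, then lysed. Protein was measured by Bradford with a BSA standard. 40 μg total protein was run on SDS-PAGE and transferred to nitrocellulose, then blocked with 5% milk. Primary antibodies were applied overnight: Bcl-2 1:200, cleaved PARP 1:500, NF-κB 1:1000, Bax 1:1000, β-actin 1:2000. Detection was by ECL.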

[2] = system: MDA-MB-468; assay: Inhibition of colony formation in human MDA-MB-468 cells after 2 weeks by crystal violet staining based assay; type: functional, cell-based
Procedure, shortened: (§2)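 Cells were seeded at 600 per well (MDA-MB-231) or 800 per well (MDA-MB-468, SK-BR3, MCF-7). After 24 h they were exposed to 1, 5, 10, 15 or 20 μM, or DMSO, with medium plus compound renewed every 72 h for 2 weeks. Wells were PBS-washed, stained with 0.01% crystal violet for 10 min, washed, dried and photographed.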

[3] = system: MDA-MB-231; assay: Induction of apoptosis in human MDA-MB-231 cells assessed as late apoptotic cells at 5 uM after 48 hrs by Annexin V-FITC/propidium iodide staining based flow cytometry (reference value: 6.3%); type: functional
[4] = system: MDA-MB-468; assay: Antiproliferative activity against human MDA-MB-468 cells after 72 hrs by MTT assay; type: functional, cell-based
Procedure, shortened: (§3)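 MTT proliferation assay. Cells were seeded at 1 × 10^4 per well and exposed to DMSO or compound at 0.1, 0.33, 1.0, 3.3 and 10 μM for 72 h. MTT reagent was added, and OD at 560 nm was read after 1 h at 37°C. Each concentration was tested in quadruplicate wells.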

[5] = system: MDA-MB-231; assay: Induction of apoptosis in human MDA-MB-231 cells assessed as reduction in Bcl2 to Bax ratio at 1 to 20 uM after 48 hrs by Western blot analysis; type: functional, cell-based; procedure, shortened: as §1
[6] = system: MDA-MB-231; assay: Induction of apoptosis in human MDA-MB-231 cells assessed as late apoptotic cells at 20 uM after 48 hrs by Annexin V-FITC/propidium iodide staining based flow cytometry (reference value: 6.3%); type: functional
[7] = system: MDA-MB-231; assay: Induction of apoptosis in human MDA-MB-231 cells assessed as dead cells at 10 uM after 48 hrs by Annexin V-FITC/propidium iodide staining based flow cytometry (reference value: 1.5%); type: functional
[8] = system: SK-BR-3; assay: Antiproliferative activity against human SK-BR-3 cells after 72 hrs by MTT assay; type: functional, cell-based; procedure, shortened: as §3
[9] = system: MDA-MB-231; assay: Induction of apoptosis in human MDA-MB-231 cells after 48 hrs by Annexin V-FITC/propidium iodide staining based flow cytometry; type: functional, cell-based
[10] = system: SK-BR-3; assay: Inhibition of colony formation in human SK-BR-3 cells after 2 weeks by crystal violet staining based assay; type: functional, cell-based; procedure, shortened: as §2
[11] = system: MDA-MB-231; assay: Induction of apoptosis in human MDA-MB-231 cells assessed as late apoptotic cells at 1 uM after 48 hrs by Annexin V-FITC/propidium iodide staining based flow cytometry (reference value: 6.3%); type: functional
[12] = system: MDA-MB-231; assay: Induction of apoptosis in human MDA-MB-231 cells assessed as late apoptotic cells at 10 uM after 48 hrs by Annexin V-FITC/propidium iodide staining based flow cytometry (reference value: 6.3%); type: functional
[13] = system: MDA-MB-231; assay: Antiproliferative activity against human MDA-MB-231 cells after 72 hrs by MTT assay; type: functional, cell-based; procedure, shortened: as §3
[14] = system: MDA-MB-231; assay: Induction of apoptosis in human MDA-MB-231 cells assessed as early apoptotic cells at 10 uM after 48 hrs by Annexin V-FITC/propidium iodide staining based flow cytometry (reference value: 1.85%); type: functional
[15] = Glutathione reactivity in pH 7.4 deuterated phosphate buffer assessed as reaction half life at 10 mg up to 120 mins in presence of 1.5 to 2 equiv of GSH by 1H NMR analysis; type: physicochemical; conditions: pH 7.4, 2 h
Procedure, shortened: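 Glutathione (1.5–2 equiv) was incubated with compound at 37°C in DMSO-d6 mixed with sodium phosphate buffer in D2O, pH 7.4. Reactivity was monitored by 1H NMR.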

[16] = system: MDA-MB-231; assay: Induction of apoptosis in human MDA-MB-231 cells assessed as live cells at 1 uM after 48 hrs by Annexin V-FITC/propidium iodide staining based flow cytometry (reference value: 90.35%); type: functional
[17] = system: MDA-MB-231; assay: Induction of apoptosis in human MDA-MB-231 cells assessed as live cells at 5 uM after 48 hrs by Annexin V-FITC/propidium iodide staining based flow cytometry (reference value: 90.35%); type: functional
[18] = system: MDA-MB-231; assay: Induction of apoptosis in human MDA-MB-231 cells assessed as live cells at 10 uM after 48 hrs by Annexin V-FITC/propidium iodide staining based flow cytometry (reference value: 90.35%); type: functional
[19] = system: MCF7; assay: Antiproliferative activity against human MCF7 cells after 72 hrs by MTT assay; type: functional, cell-based; procedure, shortened: as §3
[20] = system: MDA-MB-231; assay: Induction of apoptosis in human MDA-MB-231 cells assessed as early apoptotic cells at 5 uM after 48 hrs by Annexin V-FITC/propidium iodide staining based flow cytometry (reference value: 1.85%); type: functional
[21] = system: MCF7; assay: Inhibition of colony formation in human MCF7 cells after 2 weeks by crystal violet staining based assay; type: functional, cell-based; procedure, shortened: as §2
[22] = system: MDA-MB-231; assay: Induction of apoptosis in human MDA-MB-231 cells assessed as late apoptotic cells at 15 uM after 48 hrs by Annexin V-FITC/propidium iodide staining based flow cytometry (reference value: 6.3%); type: functional
[23] = system: MDA-MB-231; assay: Induction of apoptosis in human MDA-MB-231 cells assessed as early apoptotic cells at 15 uM after 48 hrs by Annexin V-FITC/propidium iodide staining based flow cytometry (reference value: 1.85%); type: functional
[24] = system: MDA-MB-231; assay: Induction of apoptosis in human MDA-MB-231 cells assessed as early apoptotic cells at 20 uM after 48 hrs by Annexin V-FITC/propidium iodide staining based flow cytometry (reference value: 1.85%); type: functional
[25] = system: MDA-MB-231; assay: Downregulation of NF-kB p65 protein expression in human MDA-MB-231 cells after 48 hrs by Western blot analysis; type: functional, cell-based; procedure, shortened: as §1
[26] = system: MDA-MB-231; assay: Induction of apoptosis in human MDA-MB-231 cells assessed as dead cells at 1 uM after 48 hrs by Annexin V-FITC/propidium iodide staining based flow cytometry (reference value: 1.5%); type: functional
[27] = system: MDA-MB-231; assay: Induction of apoptosis in human MDA-MB-231 cells assessed as live cells at 15 uM after 48 hrs by Annexin V-FITC/propidium iodide staining based flow cytometry (reference value: 90.35%); type: functional
[28] = system: MDA-MB-231; assay: Antitumor activity against human MDA-MB-231 cells xenografted in nude mouse assessed as tumor growth inhibition at 10 to 15 mg/kg, ip daily for 10 days; type: functional, organism-based
Procedure, shortened: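 Orthotopic model: female nude mice, 6–8 weeks old. MDA-MB-231 cells (1.0 × 10^6 in PBS) were injected into the no. 3 mammary fat pad, and mice were randomized into 4 groups. Once tumors reached 80–100 mm3, mice received 10 or 15 mg/kg daily by intraperitoneal injection in DMSO vehicle. Tumor volume (0.5 × L × W2) and body weight were measured daily. Mean ± SEM.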

[29] = system: MDA-MB-231; assay: Induction of apoptosis in human MDA-MB-231 cells assessed as early apoptotic cells at 1 uM after 48 hrs by Annexin V-FITC/propidium iodide staining based flow cytometry (reference value: 1.85%); type: functional
[30] = Glutathione reactivity in pH 7.4 deuterated phosphate buffer assessed as GSH adduct formation at 10 mg after 1 hr in presence of 1.5 to 2 equiv of GSH by HRMS analysis
[31] = system: MDA-MB-231; assay: Induction of apoptosis in human MDA-MB-231 cells assessed as live cells at 20 uM after 48 hrs by Annexin V-FITC/propidium iodide staining based flow cytometry (reference value: 90.35%); type: functional
[32] = system: MDA-MB-231; assay: Induction of apoptosis in human MDA-MB-231 cells assessed as dead cells at 20 uM after 48 hrs by Annexin V-FITC/propidium iodide staining based flow cytometry (reference value: 1.5%); type: functional
[33] = system: MCF-10A; assay: Antiproliferative activity against human MCF10A cells up to 100 uM after 48 hrs by MTT assay
[34] = system: MDA-MB-231; assay: Inhibition of colony formation in human MDA-MB-231 cells after 2 weeks by crystal violet staining based assay; type: functional, cell-based; procedure, shortened: as §2
[35] = system: MDA-MB-231; assay: Induction of apoptosis in human MDA-MB-231 cells assessed as dead cells at 5 uM after 48 hrs by Annexin V-FITC/propidium iodide staining based flow cytometry (reference value: 1.5%); type: functional

Which Activity [1] does the source give for `C=CC(=O)N1CC12C(=O)[C@@]13[C@@H]4OC(C)(C)O[C@@]15OC[C@@]1([C@H]([C@@H]5O)C(C)(C)CC[C@@H]1O)[C@@H]3CC[C@H]42` (some centres not stated) here?
The Activity was “Dose-dependent effect”.

And the inhibition [2]?
Its inhibition is “Active”.

And the Activity [3]?
Its Activity is 6.7%.

And the Activity [4]?
The Activity was “Dose-dependent effect”.

And the Activity [5]?
Its Activity is “Active”.

What about the Activity [6] of the same compound?
Its Activity is 44.65%.

And the Activity [7]?
Its Activity is 2.75%.

And the Activity [8]?
The Activity was “Dose-dependent effect”.

What about the Activity [9] of the same compound?
The Activity was “Dose-dependent effect”.

What about the inhibition [10] of the same compound?
The inhibition was “Active”.

What about the Activity [11] of the same compound?
Its Activity is 6.05%.

What about the Activity [12] of the same compound?
Its Activity is 12.75%.

And the Activity [13]?
The Activity was “Dose-dependent effect”.

And the pIC50 ([13]; MDA-MB-231, 72 h)?
The pIC50 was 5.08.

And the Activity [14]?
Its Activity is 5.45%.

What about the t1/2 [15] of the same compound?
The t1/2 was 30 to 60 min.

And the Activity [16]?
The Activity was 89.5%.

What about the Activity [17] of the same compound?
Its Activity is 87.95%.

And the Activity [18]?
The Activity was 79.05%.

And the Activity [19]?
Its Activity is “Dose-dependent effect”.

What about the pIC50 ([19]; MCF7, 72 h) of the same compound?
Its pIC50 is 5.03.

And the Activity [20]?
Its Activity is 3.6%.

What about the inhibition [21] of the same compound?
The inhibition was “Active”.

And the Activity [22]?
Its Activity is 21.6%.

And the Activity [23]?
Its Activity is 5.2%.

What about the Activity [24] of the same compound?
Its Activity is 2.95%.

And the Activity [25]?
Its Activity is “Dose-dependent effect”.

What about the Activity [26] of the same compound?
The Activity was 1.95%.

And the Activity [27]?
The Activity was 70.25%.

And the TGI [28]?
Its TGI is “Active”.

What about the Activity [29] of the same compound?
The Activity was 2.5%.

What about the Drug metabolism [30] of the same compound?
The Drug metabolism was “Metabolite detected”.

What about the Activity [31] of the same compound?
Its Activity is 50.35%.

What about the Activity [32] of the same compound?
The Activity was 2.05%.

What about the Activity [33] of the same compound?
The Activity was “Non-Toxic”.

What about the inhibition [34] of the same compound?
The inhibition was “Active”.

And the Activity [35]?
The Activity was 1.75%.
